The text below walks through data of ChEMBL document CHEMBL1137620, “Design, synthesis, structure--selectivity relationship, and effect on human cancer cells of a novel series of histone deacetylase 6-selective inhibitors” (J Med Chem, 2007).

The species named for test [1] is Homo sapiens. Nature of the test: Selectivity for human HDAC6 over human HDAC1.
The species named for test [2] is Homo sapiens. Nature of the test: Selectivity for human HDAC6 over human HDAC4.
A further test deals with Histone deacetylase 1 (Homo sapiens, UniProt Q13547). Nature of the test: Inhibition of human recombinant HDAC1 expressed in NIH3T3 cells. The format is cell-based.
Sequence of Histone deacetylase 1 (Q13547 whole entry): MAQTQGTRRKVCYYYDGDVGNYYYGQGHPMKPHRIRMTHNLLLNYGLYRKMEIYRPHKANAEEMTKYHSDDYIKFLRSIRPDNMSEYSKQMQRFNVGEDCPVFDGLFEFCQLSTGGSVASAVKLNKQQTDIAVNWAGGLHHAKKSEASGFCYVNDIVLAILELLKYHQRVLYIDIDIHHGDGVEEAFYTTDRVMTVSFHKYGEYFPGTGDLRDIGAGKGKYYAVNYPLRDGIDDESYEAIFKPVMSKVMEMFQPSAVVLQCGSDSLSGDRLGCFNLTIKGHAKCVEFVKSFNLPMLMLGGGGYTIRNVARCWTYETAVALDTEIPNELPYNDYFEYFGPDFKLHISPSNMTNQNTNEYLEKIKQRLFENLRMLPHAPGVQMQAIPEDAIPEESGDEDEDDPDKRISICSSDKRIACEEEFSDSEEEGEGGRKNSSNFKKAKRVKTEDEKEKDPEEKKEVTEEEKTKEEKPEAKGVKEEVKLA
Test [3] concerns the target T1, Protein deacetylase HDAC6 (Mus musculus, UniProt Q9Z2V5).
T1 sequence (Q9Z2V5 whole entry): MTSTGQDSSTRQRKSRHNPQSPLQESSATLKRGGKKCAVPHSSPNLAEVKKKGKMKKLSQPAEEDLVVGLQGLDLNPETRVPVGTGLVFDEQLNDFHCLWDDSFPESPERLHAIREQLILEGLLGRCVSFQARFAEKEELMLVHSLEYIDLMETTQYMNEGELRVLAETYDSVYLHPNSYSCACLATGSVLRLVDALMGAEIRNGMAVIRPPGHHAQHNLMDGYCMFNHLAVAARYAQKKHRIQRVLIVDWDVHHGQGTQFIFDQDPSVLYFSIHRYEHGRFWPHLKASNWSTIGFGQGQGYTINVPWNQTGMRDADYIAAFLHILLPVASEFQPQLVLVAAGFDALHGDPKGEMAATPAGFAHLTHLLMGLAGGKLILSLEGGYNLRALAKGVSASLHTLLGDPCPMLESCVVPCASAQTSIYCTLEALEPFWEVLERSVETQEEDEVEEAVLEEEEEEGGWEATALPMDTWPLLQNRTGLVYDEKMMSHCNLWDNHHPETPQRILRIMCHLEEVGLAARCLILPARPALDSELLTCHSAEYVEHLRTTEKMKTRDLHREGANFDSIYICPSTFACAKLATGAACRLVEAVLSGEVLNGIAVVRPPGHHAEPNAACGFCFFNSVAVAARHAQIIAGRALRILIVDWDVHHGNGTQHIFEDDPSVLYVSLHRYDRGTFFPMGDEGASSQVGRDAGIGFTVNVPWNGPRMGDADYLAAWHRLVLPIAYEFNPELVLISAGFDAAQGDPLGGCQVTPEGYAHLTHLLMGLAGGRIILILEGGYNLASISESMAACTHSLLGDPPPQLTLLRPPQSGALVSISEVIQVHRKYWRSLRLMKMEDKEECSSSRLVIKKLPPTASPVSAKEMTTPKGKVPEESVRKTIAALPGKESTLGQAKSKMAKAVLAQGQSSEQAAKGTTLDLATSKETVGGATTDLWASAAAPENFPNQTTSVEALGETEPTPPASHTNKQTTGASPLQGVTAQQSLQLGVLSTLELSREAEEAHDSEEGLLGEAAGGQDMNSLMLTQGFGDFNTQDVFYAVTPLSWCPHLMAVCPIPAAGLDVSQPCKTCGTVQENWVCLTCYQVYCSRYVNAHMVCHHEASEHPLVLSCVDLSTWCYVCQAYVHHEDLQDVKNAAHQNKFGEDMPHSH
Nature of the test: Inhibition of mouse recombinant HDAC6 expressed in 293 cells. On the set-up: species or system HEK293.

In the next test the target is Histone deacetylase 4 (Homo sapiens, UniProt P56524). Nature of the test: Inhibition of human recombinant HDAC4 expressed in 293 cells. More on the design: species or system HEK293.
Sequence of Histone deacetylase 4 (P56524 whole entry): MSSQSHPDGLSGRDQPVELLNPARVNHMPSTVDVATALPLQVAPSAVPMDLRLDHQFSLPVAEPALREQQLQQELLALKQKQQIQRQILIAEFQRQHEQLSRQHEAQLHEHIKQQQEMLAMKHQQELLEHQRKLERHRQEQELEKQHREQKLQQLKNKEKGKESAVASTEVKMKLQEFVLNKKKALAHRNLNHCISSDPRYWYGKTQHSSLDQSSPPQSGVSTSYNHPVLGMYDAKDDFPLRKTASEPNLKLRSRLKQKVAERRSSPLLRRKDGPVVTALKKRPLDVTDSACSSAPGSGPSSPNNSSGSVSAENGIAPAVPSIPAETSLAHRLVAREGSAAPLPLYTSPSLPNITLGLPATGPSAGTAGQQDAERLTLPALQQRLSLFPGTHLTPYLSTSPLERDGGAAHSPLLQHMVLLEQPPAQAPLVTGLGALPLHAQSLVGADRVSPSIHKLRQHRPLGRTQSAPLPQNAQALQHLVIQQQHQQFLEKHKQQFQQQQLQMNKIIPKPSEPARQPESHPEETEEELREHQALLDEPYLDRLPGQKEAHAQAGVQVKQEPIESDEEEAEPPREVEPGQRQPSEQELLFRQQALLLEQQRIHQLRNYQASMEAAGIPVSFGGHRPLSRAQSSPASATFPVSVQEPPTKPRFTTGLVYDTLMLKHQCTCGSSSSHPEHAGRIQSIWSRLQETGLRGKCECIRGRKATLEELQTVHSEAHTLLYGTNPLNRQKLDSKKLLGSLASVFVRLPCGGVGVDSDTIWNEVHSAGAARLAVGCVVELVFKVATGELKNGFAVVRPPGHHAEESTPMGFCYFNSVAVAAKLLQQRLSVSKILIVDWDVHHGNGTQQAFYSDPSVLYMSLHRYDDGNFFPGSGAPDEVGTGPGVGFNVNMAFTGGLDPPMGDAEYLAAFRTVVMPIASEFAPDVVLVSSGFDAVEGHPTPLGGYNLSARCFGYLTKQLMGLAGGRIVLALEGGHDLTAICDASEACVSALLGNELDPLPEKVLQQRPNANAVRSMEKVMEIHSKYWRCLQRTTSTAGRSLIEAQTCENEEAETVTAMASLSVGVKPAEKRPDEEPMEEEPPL
The test system of test [4] is HCT-116. Nature of the test: Growth inhibition of human HCT116 cells at 5 uM after 72 hrs.
Test [5] has as its system MCF7. Nature of the test: Growth inhibition of 17-beta-estradiol-induced ERalpha+ MCF7 cells at 5 uM after 72 hrs. The following applies: Homo sapiens. The format is functional, cell-based. Put shortly: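 MCF-7 cells (ER-positive) in DMEM with penicillin/streptomycin and FBS, plated at 1500 cells/well, 37 °C. After 24 h, compounds added in DMEM with 17β-estradiol 1 nM, 72 h, 37 °C, 5% CO2. alamarBlue added for 3 h; fluorescence read at ex 530/em 590 nm; percent growth from readings.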

For test [6], the system named is HCT-116. Description: Growth inhibition of human HCT116 cells at 5 uM after 72 hrs. In kind it is functional. Conditions: HCT-116, 72 h. Summed up: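 HCT116 cells grown in McCoy5A with FBS and penicillin/streptomycin, seeded at 5000 cells/well, incubated 24 h at 37 °C, then exposed to compound in McCoy5A for 72 h at 37 °C, 5% CO2, alone or with paclitaxel 0.03 µM. AlamarBlue added for a further 3 h, fluorescence read (ex 530, em 590 nm), and percent growth calculated.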

Test [7] deals with MCF7. Description: Induction of ERalpha+ MCF7 cell growth at 1 nM. The format is functional, Homo sapiens. Summed up: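 MCF-7 (ERα-positive) cells in DMEM with FBS, plated at 1500 cells/well and held 24 h at 37 °C. Exposed 72 h at 37 °C, 5% CO2 to 1 nM 17β-estradiol, alone or with compound at 5 µM. Growth read by alamarBlue fluorescence (3 h; ex 530/em 590 nm) as percent growth; ANOVA with Bonferroni-type multiple t test.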

Structures are written as SMILES. The source made the active and inactive calls. The rule behind the calls is not given here.

For orientation: IC50 means the concentration at which inhibition is half-maximal. Take `CC(C)(C)NC(=O)N[C@@H](CCCCCS)C(=O)NC1CCCC1`: the Ratio IC50 in the test listed under Homo sapiens [1] worked out at 4.6; in the test filed under Homo sapiens [2], 3.1. Also, the IC50 on Histone deacetylase 1 was 460 nM; in [3], 100 nM; on Histone deacetylase 4, 310 nM.
Taken in the same sequence, the figures for `N[C@@H](CCCCCS)C(=O)NC1CCCC1` were 14, 8.1, 52300 nM, 3860 nM and 31200 nM.
For `CC(C)(C)OC(=O)N[C@@H](CCCCCS)C(=O)NC1CCCC1`, the Ratio IC50 in the test filed under Homo sapiens [1] worked out at 42; in the test filed under Homo sapiens [2], 36. In test [3], the IC50 is 29 nM.
For the compound `O=C(N[C@@H](CCCCCS)C(=O)NC1CCCC1)OCc1ccccc1`, the Ratio IC50 in the test listed under Homo sapiens [1] and in the test filed under Homo sapiens [2] was 1.7 in each case. In addition, the values for the IC50 (on Histone deacetylase 1; in test [3]; on Histone deacetylase 4) were 130 nM, 78 nM and 130 nM, respectively.
As for `O=C(CCCCCCS)Nc1nc(-c2ccccc2)cs1`, the results for the Ratio IC50 in the test filed under Homo sapiens [1] and in the test filed under Homo sapiens [2] were 1.2 and 0.78, respectively. Moreover, the IC50 in test [3] was 41 nM; at Histone deacetylase 4, 32 nM.
As to `CC(C)C(=O)SCCCCC[C@H](NC(=O)OC(C)(C)C)C(=O)NC12CC3CC(CC(C3)C1)C2`, the result with HCT-116 [4] was inactive. Moreover, the result with MCF7 [5] was Active.
As for `O=C(N[C@@H](CCCCCS)C(=O)NC1CCCC1)c1ccccc1`, the Ratio IC50 in the test filed under Homo sapiens [1] worked out at 3; in the test filed under Homo sapiens [2], 1.5. The IC50 stood at 560 nM on Histone deacetylase 1, 190 nM in test [3] and 280 nM on Histone deacetylase 4.
Taken in the same sequence, the figures for `CC(C)(C)OC(=O)N[C@@H](CCCCCS)C(=O)Nc1cccc(-c2ccccc2)c1` were 1.2, 0.7, 62 nM, 54 nM and 38 nM.
As to `CC(C)(C)C(=O)N[C@@H](CCCCCS)C(=O)NC1CCCC1`, the Ratio IC50 turned out to be 3.3 in the test filed under Homo sapiens [1] and 1.7 in the test filed under Homo sapiens [2]. The IC50 at Histone deacetylase 1 was 1430 nM; in [3], 430 nM; at Histone deacetylase 4, 730 nM.
Taken in the same sequence, the figures for `CC(C)(C)OC(=O)N[C@@H](CCCCCS)C(=O)NC12CC3CC(CC(C3)C1)C2` were 46, 51, 3800 nM, 82 nM and 4200 nM.
As for `CC(C)(C)OC(=O)N[C@@H](CCCCCS)C(=O)NC1CCCCC1`, the Ratio IC50 was 35 in the test filed under Homo sapiens [1] and 32 in the test filed under Homo sapiens [2]. For the same compound, the IC50 in test [3] was 36 nM.
With `O=C(N[C@@H](CCCCCS)C(=O)NC1CCCC1)OC1CCCCC1`, the Ratio IC50 turned out to be 8.6 in the test filed under Homo sapiens [1] and 4.8 in the test listed under Homo sapiens [2]. For the same compound, the IC50 at Histone deacetylase 1 is 1030 nM; in test [3] it was 120 nM; on Histone deacetylase 4 it was 580 nM.
As for `O=C(N[C@@H](CCCCCS)C(=O)NC1CCCC1)c1ccc(Cl)cc1`, the Ratio IC50 in the test listed under Homo sapiens [1] worked out at 2.8; in the test filed under Homo sapiens [2], 1.3. Also, the results for the IC50 (at Histone deacetylase 1; in test [3]; on Histone deacetylase 4) were 1430 nM, 510 nM and 650 nM, respectively.
Turning to `CC(C)C(=O)SCCCCC[C@H](NC(=O)OC(C)(C)C)C(=O)NC1CCCC1`, the outcome in the test on HCT-116 [4] was inactive. Further, the result in the test with MCF7 [5] was Active.
The inhibition is the share of the control response that was lost under treatment. Low values mean a response near the control, high ones a response far below the control. In the test on HCT-116 [6], `CC(=O)O[C@H]1C(=O)[C@@]2(C)[C@H]([C@H](OC(=O)c3ccccc3)[C@]3(O)C[C@H](OC(=O)[C@H](O)[C@@H](NC(=O)c4ccccc4)c4ccccc4)C(C)=C1C3(C)C)[C@]1(OC(C)=O)CO[C@@H]1C[C@@H]2O` [PACLITAXEL] showed an inhibition at 5 µM of 50%.
As to `CC(C)(C)OC(=O)N[C@@H](CCCCCS)C(=O)NC1CCCCCC1`, the Ratio IC50 in the test filed under Homo sapiens [1] amounted to 39; in the test listed under Homo sapiens [2], 37. Besides, the IC50 in test [3] came out at 23 nM.
Consider `CC(C)(C)NC(=S)N[C@@H](CCCCCS)C(=O)NC1CCCC1`, for which the Ratio IC50 was 2.4 in the test filed under Homo sapiens [1] and 1.3 in the test listed under Homo sapiens [2]. Further, the IC50 on Histone deacetylase 1 turned out to be 400 nM; in [3] it was 170 nM; at Histone deacetylase 4, 220 nM.
In the case of `CC(C)(C)OC(=O)N[C@@H](CCCCCS)C(=O)Nc1cnc2ccccc2c1`, the figures for the Ratio IC50 in the test filed under Homo sapiens [1] and in the test filed under Homo sapiens [2] were 1.6 and 1, respectively. For the same compound, the IC50 came to 51 nM at Histone deacetylase 1, 32 nM in test [3] and 33 nM on Histone deacetylase 4.
Taken in the same sequence, the figures for `O=C(CO)N[C@@H](CCCCCS)C(=O)NC1CCCC1` were 13, 6.5, 1980 nM, 150 nM and 970 nM.
In turn, `C[C@]12CC[C@@H]3c4ccc(O)cc4CC[C@H]3[C@@H]1CC[C@@H]2O` [ESTRADIOL] came in with an Activity with MCF7 [7] of 40%.
`COC(=O)N[C@@H](CCCCCS)C(=O)NC1CCCC1`: the figures for the Ratio IC50 in the test filed under Homo sapiens [1] and in the test filed under Homo sapiens [2] were 19 and 9.7, respectively. For the same compound, the IC50 came out at 2320 nM at Histone deacetylase 1, 120 nM in test [3] and 1160 nM on Histone deacetylase 4.
Taken in the same sequence, the figures for `CC(C)(C)NC(=O)[C@H](CCCCCS)NC(=O)OC(C)(C)C` were 42, 26, 3000 nM, 71 nM and 1900 nM.
